Compound activity: PubChem, several laboratories
An excerpt weighted towards active compounds, which were near 1.4% of everything screened.
CAL PDZ FP-1: inhibitors of human CAL PDZ peptide binding | Q9HD26 | purified CAL PDZ, TMR-peptide fluorescence polarization, 1 h | 300,000 compounds, 0.92% hits | inhibition, % at 24.9 µM | AID 602252;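 active = mean inhibition of at least 30% with at least half of replicates also reaching 30%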;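 also: 0% = DMSO neutral control and 100% = excess unlabeled competitor peptide PRC23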
Tn7 DDE FP: inhibitors of Tn7 peptide binding to human fibrin DD(E). P02675. FP displacement of FITC-Tn7 peptide from fibrin DD(E); 0% = median of compound wells per plate. inhibition, % at 8.3 µM. 370,000 compounds, 0.13% hits;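 active = inhibition above the mean of compounds falling within the control limits plus 3 SD of them, cut at about 14% in these data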;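 also: 0% = plate median of compound wells and 100% = 10 µM Aha-Tn7 peptide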
Target sequence (P02675 whole entry, looked up): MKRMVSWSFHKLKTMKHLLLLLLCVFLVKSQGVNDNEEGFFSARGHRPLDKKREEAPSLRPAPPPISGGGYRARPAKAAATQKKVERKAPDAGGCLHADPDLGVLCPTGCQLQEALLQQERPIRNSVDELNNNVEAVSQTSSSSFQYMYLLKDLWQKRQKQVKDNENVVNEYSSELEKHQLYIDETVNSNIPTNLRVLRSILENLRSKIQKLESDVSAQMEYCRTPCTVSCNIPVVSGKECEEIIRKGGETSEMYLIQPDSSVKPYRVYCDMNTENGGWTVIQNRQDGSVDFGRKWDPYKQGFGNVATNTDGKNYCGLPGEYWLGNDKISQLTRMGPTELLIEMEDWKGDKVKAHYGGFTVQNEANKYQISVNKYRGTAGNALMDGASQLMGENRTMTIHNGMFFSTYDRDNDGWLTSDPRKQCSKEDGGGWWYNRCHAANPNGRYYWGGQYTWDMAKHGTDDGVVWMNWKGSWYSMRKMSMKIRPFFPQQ
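Measure: % inhibition scaled between sample-field median and high-control FP; Test system: human fibrin DD(E); Quantity: 2 µM final DD(E) protein; Doses: one dose, 8.3 µM nominal; Schedule: compound with protein 10 min, then 3 h after probe, room temperature; Detection: fluorescence polarization; Medium: Tris buffer with calcium and detergent, pH 7.8.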
DDE Tn6 FP inh: DD(E)-Tn6 binding inhibition, primary FP screen | 370,000 compounds, 0.21% hits | Fibrin DD(E) TRITC-Tn6 fluorescence polarization displacement | inhibition, % at 8.3 µM | P02675 | AID 720509;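 active = inhibition above a per-campaign cutoff: mean of compounds within control limits plus 3 SD, cut at about 15% in these data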;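 also: 0% = median of all compound wells on the plate and 100% = blocking peptide control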
CAL PDZ FP-2: human CAL PDZ-peptide interaction inhibition; AID 504414; 330,000 compounds, 0.02% hits; inhibition, % at 20 µM; purified CAL PDZ, TMR-peptide fluorescence polarization, 1 h;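 active = highest replicate inhibition of at least 40%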;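 also: plate controls were DMSO neutral control wells for no effect and unlabeled competitor peptide control wells for full effect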
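Material – purified CerCALP PDZ construct · Detection – FP readout, S and P plane fluorescence · Measure – percent inhibition from loss of millipolarization · Controls – unlabelled peptide for full inhibition, DMSO wells as neutral · Probe or stimulus – TMR-labelled reporter peptide T*-PRC34 bound in PDZ groove · Times – 1 h at RT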
Arr AP2 block: blocks beta-arrestin peptide binding to AP2 adaptin | 340,000 compounds, 0.31% hits | FITC-arrestin peptide / GST-AP2 beads, flow cytometry; AP2 beta2 appendage carries R879A mutation | inhibition, % at 10 µM;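 active = inhibition above a set limit, near 3 SD of compounds lacking own fluorescence, cut at about 54% in these data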;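 also: plate controls were DMSO wells for no effect and 5 µM unlabelled arrestin peptide for full effect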
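Material – GST-tagged AP2 beta2-adaptin appendage (R879A) on 4 µm glutathione beads · Probe or stimulus – fluorescein-tagged arrestin peptide at 50 nM final · Timing – 12 min plus 1 h, RT · Detection – bead flow cytometry, FITC channel · Read-out basis – inhibition as reduced fluorescein signal on beads, percent · Medium – PBS plus Tween 20 (0.05%) and BSA (0.1%)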
DDE Tn6 FP ctr: counter-screen hit for Tn6 peptide-fibrin DD(E) binding disruption | TRITC-Tn6 fluorescence polarization displacement; 0% = median of compound wells, not DMSO | 680 compounds, 2% hits | inhibition, % at 8.3 µM | shares compounds with DDE Tn6 FP inh;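 active = inhibition above the mean of test compounds lying between the control limits plus 3 SD of those, cut at about 14% in these data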;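 also: 0% = median of compound wells and 100% = wells with Aha-Tn7 blocking peptide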
DDE Tn6 confirm: confirmation of inhibitors of Tn6 binding to human fibrin DD(E); shares compounds with DDE Tn6 FP inh; FP displacement of TRITC-Tn6 peptide from DD(E); 0% = per-plate median of test wells; inhibition, % at 8.3 µM; 680 compounds, 10% hits; AID 720631;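 active = inhibition above the mean of compounds lying within the control limits plus 3 SD, cut at about 16% in these data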;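 also: 100% = high control wells holding a competing inhibitor peptide at 10 µM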
* = called active by the depositor; . = not tested or not shown; + = active, no number.

SMILES	CAL PDZ FP-1	Tn7 DDE FP	DDE Tn6 FP inh	CAL PDZ FP-2	Arr AP2 block	DDE Tn6 FP ctr	DDE Tn6 confirm
COc1ccccc1Oc1ccc(S(=O)(=O)NCc2ccccn2)cc1	-2	-1	15*	1	5	4	6
CCCc1c(C)c2cc(C)ccc2[nH]c1=O	1	1	18*	0	12	-1	-5
O=c1oc(-c2ccccc2)nc2sc3c(c12)CCC3	-3	-7	-7	-3	9	.	.
NS(=O)(=O)c1ccc(NC(=O)COC(=O)/C(=C/c2cccs2)c2cccs2)cc1	-2	-3	19*	-3	10	0	1
CCN(CC)c1ccc(/C=N/NC(=O)c2cc(C)nc3ccccc23)cc1	.	0	-5	0	16	.	.
Cc1cc2cc(CNS(=O)(=O)c3ccccc3)ccc2n1C	-1	8	60*	0	7	2	5
CC(Oc1ccc2c(c1)c1ccnc3c4ccccc4c(=O)n2c13)C(=O)NCCN1CCOCC1 (stereo not given)	-8	-1	36*	-2	8	4	8
O=C(Nc1nccs1)c1ccc(-c2ccc(Cl)cc2Cl)o1	0	1	-8	0	7	.	.
CN1CCN(c2nc(-c3ccccc3)nc(-c3ccc(F)cc3)c2C#N)CC1	1	-9	-2	-1	10	.	.
COc1ccc(CNS(=O)(=O)c2ccc(OC)cc2)cc1	0	-1	-5	0	16	.	.
CCCCN(C)CCCNC(=O)CCn1nc(-c2ccccc2)ccc1=O	-2	8	16*	1	5	0	2
CN1CCS/C1=C/C=C1/SC(=S)N(Cc2ccccc2)C1=O	-3	-24	38*	-2	0	-15	16*
COc1cc(OC)c(C2C(C(=O)N3CCOCC3)=C(C)NC3=C2C(=O)CC(C)(C)C3)cc1OC (stereo not given)	1	-2	17*	-1	3	0	-6
CN(C)c1ccc(CCc2ccc(N)cc2)cc1	.	3	-7	0	23	.	.
C[C@@H]1CN([C@H](C)CO)C(=O)c2cc(NC(=O)Nc3ccc(C(F)(F)F)cc3)ccc2O[C@H]1CN(C)S(=O)(=O)c1ccccc1	-8	-4	48*	-3	6	14*	3
COc1ccc(-c2nnc3sc(-c4ccco4)nn23)cc1OC	1	4	15*	-4	-19	8	-6
CC(C)Cn1c(N)c(C(=O)COC(=O)c2cnc(Cl)c(Cl)c2)c(=O)n(C)c1=O	-10	10	-2	-1	1	.	.
CCN(Cc1nc2cc(Cl)ccc2c(=O)[nH]1)C(=O)c1cc(C2CC2)nn1-c1ccccc1	-1	-5	16*	0	-7	-1	-16
Cc1ccc2c(C)c(C(=O)Nc3ccc(S(N)(=O)=O)cc3)oc2c1C	-3	5	26*	0	-9	4	-94
CC(C)Cn1c2c(c(O)c(C(=O)Nc3ccc(F)cc3)c1=O)CCCC2	1	-3	16*	0	-6	1	-3
O=C(NCCc1ccccc1)OCc1cn(Cc2ccc(F)cc2)nn1	.	0	-2	.	.	.	.
O=C(CSc1nnc(-c2cccnc2)n1C1CCCCC1)NC1CCCCCC1	.	2	1	.	.	.	.
C=CCOC(=O)N1CCN(C(=O)c2ccc3c(c2)nc(C)n3C2CCCC2)CC1	.	2	-8	.	.	.	.
CCC1=C(CC2NCCc3ccccc32)CC2c3cc(OC)c(OC)cc3CCN2C1 (stereo not given)	-5	9	23*	-2	9	4	3
Cn1c(N)c(S(=O)(=O)N2CCN(c3cccc(Cl)c3)CC2)c(=O)n(C)c1=O	-1	5	16*	-2	3	4	2
SMILES	CAL PDZ FP-1	Tn7 DDE FP	DDE Tn6 FP inh	CAL PDZ FP-2	Arr AP2 block	DDE Tn6 FP ctr	DDE Tn6 confirm
CN(C(=O)c1cccc(NC(=O)Cc2cccc(NC(=O)C3CCN(C(=O)C4CCC4)CC3)c2)c1)C1CC1	1	-8	0	-1	-13	.	.
Cc1cc(C)c2ccc(N)nc2c1O	-3	5	29*	0	27	-1	-9
CCC[C@H]1[C@@H](NC(=O)C(c2ccccc2)c2ccccc2)CC[C@@]23CCCN2C(=O)CCC[C@@H]13	.	-4	-1	.	.	.	.
Cc1cc2ccccc2n1CCNC(=O)Cc1cccc2ccccc12	11	-1	46*	0	3	12	9
C/C=C/C(=O)N1CC2(CC(c3cccc(NC(=O)/C(C)=C/C)c3)=NO2)C[C@H]1C(N)=O (stereo not given in full)	1	10	17*	0	7	-1	3
COC(=O)[C@]12C=CCN1[C@@H](c1ccc(Cl)cc1)c1c(c3ccccc3n1S(=O)(=O)c1ccc(C)cc1)C2	.	-7	28*	.	.	2	3
CC(C)[C@H]1/C(=C/C2CC2)N2C(=O)C[C@H](c3cccc(C(F)(F)F)c3)N=C2N1Cc1ccc2c(c1)OCO2	.	-1	14	.	.	.	.
O=C(Cc1cccc2ccccc12)NC(NC(=S)Nc1ccccc1Cl)C(Cl)(Cl)Cl (stereo not given)	9	2	25*	-1	-7	0	-2
O=c1[nH]c(/C=C/c2ccc([N+](=O)[O-])cc2)c([N+](=O)[O-])c(=O)[nH]1	-2	1	2	-1	14	.	.
Cc1cc2cc(CNC(=O)C(C)Oc3ccccc3)ccc2n1C (stereo not given)	-5	-6	36*	-3	-14	4	4
Cc1noc(C)c1C(=O)OCC(=O)NCCc1ccc(S(N)(=O)=O)cc1	-5	-11	-5	0	-7	.	.
CC1CCC/C(=C\Nc2ccc(O)cc2)C1=O (stereo not given)	-3	4	17*	-5	34	-7	-10
COc1ccc(OCCSc2nc3ccccc3n2CC(=O)O)cc1	11	-1	-3	-2	14	.	.
CCC(C)(C(=O)NC1CCCCC1)N(C(=O)c1ccccn1)c1ccccc1 (stereo not given)	.	3	-1	1	-1	.	.
CCOC(=O)Nc1ccc(C)cc1NC(=O)OCC	1	-8	1	-1	-6	.	.
Cn1c(=O)[nH]c(=O)c2c1nc(NCCCn1ccnc1)n2Cc1ccc(F)cc1	-1	7	15*	-2	-5	4	1
COc1ccc(-c2cc(-c3nnc(SCc4cccc5ccccc45)n3N)[nH]n2)cc1	.	1	1	.	.	.	.
O=C(CCN1CCOCC1)N1CCCC(Nc2ccc(F)cc2)C1 (stereo not given)	1	1	15*	0	-6	-2	-12
